Experimental data reported in ChEMBL document CHEMBL1142173, “Novel macrolide resistance module carried by the IncP-1beta resistance plasmid pRSB111, isolated from a wastewater treatment plant” (2007).
≈ marks a conversion by molar mass, not a printed value.

Experiments:
Type in all cases: functional
Escherichia coli [1] = experiment: Antibacterial activity against Escherichia coli DH5alpha containing macrolide-resistant pUC18-mph(E)-mrx(E) region
Summary of the method: (§1)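 Host is E. coli DH5α carrying pUC18 with PCR-amplified fragments of the pRSB111 macrolide resistance region (covering mphR(E), mph(E) and/or mrx(E)). MIC is read per recombinant strain, with DH5α carrying empty pUC18 as control.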

Pseudomonas sp. [2] = experiment: Antibacterial activity against Pseudomonas sp. B13 GFP1 containing multiresistance plasmid pRSB101
Pseudomonas sp. [3] = experiment: Antibacterial activity against Pseudomonas sp. B13 GFP1 containing macrolide resistance plasmid pRSB111
Summary of the method: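 Host is Pseudomonas sp. strain B13 GFP1 carrying pRSB111, captured by exogenous mating from wastewater-plant final effluent. It is maintained in LB with erythromycin (300 μg/ml) at 30°C. MIC is in μg/ml, with the plasmid-free B13 GFP1 strain tested alongside.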

Escherichia coli [4] = experiment: Antibacterial activity against Escherichia coli DH5-alpha containing macrolide-resistant pUC18-mrx(E) region; settings: DH5alpha; summary of the method: as §1
Escherichia coli [5] = experiment: Antibacterial activity against Escherichia coli DH5-alpha containing macrolide-resistant pUC18-mph(E) region; settings: DH5alpha; summary of the method: as §1
Escherichia coli [6] = experiment: Antibacterial activity against Escherichia coli DH5-alpha containing pUC18; settings: DH5alpha
Summary of the method: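 MIC measured for E. coli DH5α transformed with the empty vector pUC18, which served as the control. It was tested alongside DH5α carrying pUC18 clones of PCR-amplified fragments of the pRSB111 macrolide resistance region (mphR(E), mph(E), mrx(E)).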

Pseudomonas sp. [7] = experiment: Antibacterial activity against Pseudomonas sp. B13 GFP1

Structure (SMILES)	MIC (Escherichia coli [1]) [µg/mL]	MIC (Pseudomonas sp. [2]) [µg/mL]	MIC (Pseudomonas sp. [3]) [µg/mL]	MIC (Escherichia coli [4]) [µg/mL]	MIC (Escherichia coli [5]) [µg/mL]	MIC (Escherichia coli [6]) [µg/mL]	MIC (Pseudomonas sp. [7]) [µg/mL]
CC[C@H]1OC(=O)[C@H](C)[C@@H](O[C@H]2C[C@@](C)(OC)[C@@H](O)[C@H](C)O2)[C@H](C)[C@@H](O[C@@H]2O[C@H](C)C[C@H](N(C)C)[C@H]2O)[C@](C)(O)C[C@@H](C)C(=O)[C@H](C)[C@@H](O)[C@]1(C)O [ERYTHROMYCIN]	2400 (≈ 3270 µM)	2500 (≈ 3410 µM)	2500 (≈ 3410 µM)	150 (≈ 204 µM)	250 (≈ 341 µM)	200 (≈ 273 µM)	20 (≈ 27.3 µM)
CC[C@H]1OC(=O)[C@H](C)[C@@H](O[C@H]2C[C@@](C)(OC)[C@@H](O)[C@H](C)O2)[C@H](C)[C@@H](O[C@@H]2O[C@H](C)C[C@H](N(C)C)[C@H]2O)[C@](C)(O)C[C@@H](C)/C(=N\OCOCCOC)[C@H](C)[C@@H](O)[C@]1(C)O [ROXITHROMYCIN]	2500 (≈ 2990 µM)	1200 (≈ 1430 µM)	1400 (≈ 1670 µM)	300 (≈ 358 µM)	550 (≈ 657 µM)	450 (≈ 538 µM)	25 (≈ 29.9 µM)
CC[C@H]1OC(=O)C[C@@H](O)[C@H](C)[C@@H](O[C@@H]2O[C@H](C)[C@@H](O[C@H]3C[C@@](C)(O)[C@@H](O)[C@H](C)O3)[C@H](N(C)C)[C@H]2O)[C@@H](CC=O)C[C@@H](C)C(=O)/C=C/C(C)=C/[C@@H]1CO[C@@H]1O[C@H](C)[C@@H](O)[C@@H](OC)[C@H]1OC [TYLOSIN]	–	150 (≈ 164 µM)	400 (≈ 437 µM)	–	–	–	150 (≈ 164 µM)
